Data taken from ChEMBL document CHEMBL5724801, “EUbOPEN Chemogenomics Library - Multiplex” (2024).
Several values for one entry are separate records, joined by “and”; a condition that tells them apart may be missing. Equal entries are not always repeated.

tested on: U2OS; assay: Multiplex assay against U2OS; format: toxicity, cell-based; conditions: human, 12 h, 1 µM, compound concentration 1 uM
Method in brief: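 Cells stained live at seeding with Hoechst33342, BioTracker Green Microtubule Cytoskeleton Dye, MitoTracker Red and Annexin V Alexa Fluor 680 were imaged on a CQ1 microscope at 37°C and 5% CO2 after compound addition. Their classification by CellPathfinder machine-learning gating ran from Hoechst high-intensity objects versus normal cells, to healthy, pyknosed or fragmented nuclei among normal cells, to mitotic or apoptotic among pyknosed cells. Tubulin, mitochondrial-mass and membrane-permeability phenotypes are per cents of healthy-nucleus cells.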

| Compound | Population Apoptotic (%) | Population Fragmented Nuclei (%) | Population Healthy Nuclei (%) | Population Hoechst High Intensity Objects (%) | Population Membrane Permeable-Phenotype (%) | Population Mitochondria Different-Phenotype (%) | Population Mitotic Cells (%) | Population Normal (%) | Population Pyknosed Nuclei (%) | Population Tubulin-Different-Phenotype (%) |
| --- | --- | --- | --- | --- | --- | --- | --- | --- | --- | --- |
| O=c1cccc2n1C[C@@H]1CNC[C@H]2C1 [CYTISINICLINE] | 31.43% and 36.84% | 0.94% and 1.67% | 90.87% and 87.78% | 0% | 1.29% and 1.9% | 0% and 5.06% | 68.57% and 63.16% | 100% | 8.2% and 10.56% | 1.29% and 0% |
| CCc1nn2c(C)cc(C)nc2c1Cc1ccc(-c2nnc(C3CCNCC3)o2)cc1 | 42% and 85% | – | 60% and 84% | 3% and 2% | 12% and 14% | 10% and 17% | – | 96% and 97% | 10% and 6% | 11% and 4% |

same assay, conditions: human, 12 h, 1 µM, compound concentration 1 uM

| Compound | Total Cell Count |
| --- | --- |
| O=c1cccc2n1C[C@@H]1CNC[C@H]2C1 [CYTISINICLINE] | 427 and 180 |
| CCc1nn2c(C)cc(C)nc2c1Cc1ccc(-c2nnc(C3CCNCC3)o2)cc1 | 251 and 110 |

same assay, conditions: human, 12 h, 10 µM, compound concentration 10 uM

| Compound | Population Apoptotic (%) | Population Fragmented Nuclei (%) | Population Healthy Nuclei (%) | Population Hoechst High Intensity Objects (%) | Population Membrane Permeable-Phenotype (%) | Population Mitochondria Different-Phenotype (%) | Population Mitotic Cells (%) | Population Normal (%) | Population Pyknosed Nuclei (%) | Population Tubulin-Different-Phenotype (%) |
| --- | --- | --- | --- | --- | --- | --- | --- | --- | --- | --- |
| O=c1cccc2n1C[C@@H]1CNC[C@H]2C1 [CYTISINICLINE] | 50% | 0.98% and 7.59% | 90.71% and 82.28% | 0% | 1.35% and 0.77% | 0% and 6.92% | 50% | 100% | 8.31% and 10.13% | 1.62% and 1.54% |
| CCc1nn2c(C)cc(C)nc2c1Cc1ccc(-c2nnc(C3CCNCC3)o2)cc1 | 68% and 77% | 24% and 8% | 55% and 76% | 5% and 2% | 26% and 30% | 43% and 62% | 31% and 22% | 94% and 97% | 20% and 14% | 28% and 44% |

same assay, conditions: human, 12 h, 10 µM, compound concentration 10 uM

| Compound | Total Cell Count |
| --- | --- |
| O=c1cccc2n1C[C@@H]1CNC[C@H]2C1 [CYTISINICLINE] | 409 and 158 |
| CCc1nn2c(C)cc(C)nc2c1Cc1ccc(-c2nnc(C3CCNCC3)o2)cc1 | 214 and 129 |

same assay, conditions: human, 24 h, 1 µM, compound concentration 1 uM

| Compound | Population Apoptotic (%) | Population Fragmented Nuclei (%) | Population Healthy Nuclei (%) | Population Hoechst High Intensity Objects (%) | Population Membrane Permeable-Phenotype (%) | Population Mitochondria Different-Phenotype (%) | Population Mitotic Cells (%) | Population Normal (%) | Population Pyknosed Nuclei (%) | Population Tubulin-Different-Phenotype (%) |
| --- | --- | --- | --- | --- | --- | --- | --- | --- | --- | --- |
| O=c1cccc2n1C[C@@H]1CNC[C@H]2C1 [CYTISINICLINE] | 30.23% and 40% | 2.82% and 2.92% | 89.59% and 86.67% | 0% | 1.18% and 2.4% | 0% and 2.4% | 69.77% and 60% | 100% | 7.58% and 10.42% | 0.59% and 0.96% |
| CCc1nn2c(C)cc(C)nc2c1Cc1ccc(-c2nnc(C3CCNCC3)o2)cc1 | 80% and 87% | 26% and 13% | 63% and 80% | 2% and 3% | 4% and 7% | 6% and 12% | 20% and 12% | 97% and 96% | 10% and 6% | 3% |

same assay, conditions: human, 24 h, 1 µM, compound concentration 1 uM

| Compound | Total Cell Count |
| --- | --- |
| O=c1cccc2n1C[C@@H]1CNC[C@H]2C1 [CYTISINICLINE] | 567 and 240 |
| CCc1nn2c(C)cc(C)nc2c1Cc1ccc(-c2nnc(C3CCNCC3)o2)cc1 | 296 and 130 |

same assay, conditions: human, 24 h, 10 µM, compound concentration 10 uM

| Compound | Population Apoptotic (%) | Population Fragmented Nuclei (%) | Population Healthy Nuclei (%) | Population Hoechst High Intensity Objects (%) | Population Membrane Permeable-Phenotype (%) | Population Mitochondria Different-Phenotype (%) | Population Mitotic Cells (%) | Population Normal (%) | Population Pyknosed Nuclei (%) | Population Tubulin-Different-Phenotype (%) |
| --- | --- | --- | --- | --- | --- | --- | --- | --- | --- | --- |
| O=c1cccc2n1C[C@@H]1CNC[C@H]2C1 [CYTISINICLINE] | 32.61% and 45% | 0.88% and 4.81% | 91.01% and 85.58% | 0.18% and 0% | 0.97% and 1.69% | 0% and 3.37% | 67.39% and 55% | 99.82% and 100% | 8.11% and 9.62% | 2.13% and 1.69% |
| CCc1nn2c(C)cc(C)nc2c1Cc1ccc(-c2nnc(C3CCNCC3)o2)cc1 | 77% and 71% | 24% and 15% | 55% and 71% | 3% | 9% and 16% | 40% and 61% | 22% and 28% | 96% | 19% and 13% | – |

same assay, conditions: human, 24 h, 10 µM, compound concentration 10 uM

| Compound | Total Cell Count |
| --- | --- |
| O=c1cccc2n1C[C@@H]1CNC[C@H]2C1 [CYTISINICLINE] | 568 and 208 |
| CCc1nn2c(C)cc(C)nc2c1Cc1ccc(-c2nnc(C3CCNCC3)o2)cc1 | 236 and 163 |

same assay, conditions: human, 48 h, 1 µM, compound concentration 1 uM

| Compound | Population Apoptotic (%) | Population Fragmented Nuclei (%) | Population Healthy Nuclei (%) | Population Hoechst High Intensity Objects (%) | Population Membrane Permeable-Phenotype (%) | Population Mitochondria Different-Phenotype (%) | Population Mitotic Cells (%) | Population Normal (%) | Population Pyknosed Nuclei (%) | Population Tubulin-Different-Phenotype (%) |
| --- | --- | --- | --- | --- | --- | --- | --- | --- | --- | --- |
| O=c1cccc2n1C[C@@H]1CNC[C@H]2C1 [CYTISINICLINE] | 42.86% and 41.18% | 3.85% and 0.73% | 89.27% and 86.8% | 0% and 0.49% | 0.8% and 1.41% | 0.1% and 3.1% | 57.14% and 58.82% | 100% and 99.51% | 6.89% and 12.47% | 0.6% and 0.56% |
| CCc1nn2c(C)cc(C)nc2c1Cc1ccc(-c2nnc(C3CCNCC3)o2)cc1 | 90% and 85% | 17% and 12% | 71% and 72% | 2% | 6% and 7% | 2% and 6% | 10% and 14% | 97% | 10% and 14% | 4% |

same assay, conditions: human, 48 h, 1 µM, compound concentration 1 uM

| Compound | Total Cell Count |
| --- | --- |
| O=c1cccc2n1C[C@@H]1CNC[C@H]2C1 [CYTISINICLINE] | 1118 and 411 |
| CCc1nn2c(C)cc(C)nc2c1Cc1ccc(-c2nnc(C3CCNCC3)o2)cc1 | 376 and 187 |

same assay, conditions: human, 48 h, 10 µM, compound concentration 10 uM

| Compound | Population Apoptotic (%) | Population Fragmented Nuclei (%) | Population Healthy Nuclei (%) | Population Hoechst High Intensity Objects (%) | Population Membrane Permeable-Phenotype (%) | Population Mitochondria Different-Phenotype (%) | Population Mitotic Cells (%) | Population Normal (%) | Population Pyknosed Nuclei (%) | Population Tubulin-Different-Phenotype (%) |
| --- | --- | --- | --- | --- | --- | --- | --- | --- | --- | --- |
| O=c1cccc2n1C[C@@H]1CNC[C@H]2C1 [CYTISINICLINE] | 42.39% and 63.89% | 3.71% and 1.13% | 87.55% and 88.7% | 0 | 0.65% and 2.23% | 0.11% and 0.96% | 57.61% and 36.11% | 100 | 8.75% and 10.17% | 1.19% and 0.64% |
| CCc1nn2c(C)cc(C)nc2c1Cc1ccc(-c2nnc(C3CCNCC3)o2)cc1 | 82% and 75% | 24% and 12% | 55% and 71% | 2 | 10% and 22% | 29% and 31% | 17% and 24% | 97 | 19% and 15% | – |

same assay, conditions: human, 48 h, 10 µM, compound concentration 10 uM

| Compound | Total Cell Count |
| --- | --- |
| O=c1cccc2n1C[C@@H]1CNC[C@H]2C1 [CYTISINICLINE] | 1052 and 354 |
| CCc1nn2c(C)cc(C)nc2c1Cc1ccc(-c2nnc(C3CCNCC3)o2)cc1 | 290 and 219 |
